Compounds with a hit are over-represented: about 1.9% of the library has one in this group of screens.
CHRM5 agonist = CHRM5 agonism in calcium assay | AID 624037 | CHO-K1 hM5 cells, Fluo-8 calcium fluorescence; 0% DMSO wells, 100% maximal acetylcholine response | activation, % at 3 µM | 360,000 tested, 0.19% active;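 active = activation above the run's mean over test compounds plus 3 SD, cut at about 23% in these data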;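 note: signal is peak over basal fluorescence ratio across the kinetic read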
Target sequence (P08912 whole entry, looked up): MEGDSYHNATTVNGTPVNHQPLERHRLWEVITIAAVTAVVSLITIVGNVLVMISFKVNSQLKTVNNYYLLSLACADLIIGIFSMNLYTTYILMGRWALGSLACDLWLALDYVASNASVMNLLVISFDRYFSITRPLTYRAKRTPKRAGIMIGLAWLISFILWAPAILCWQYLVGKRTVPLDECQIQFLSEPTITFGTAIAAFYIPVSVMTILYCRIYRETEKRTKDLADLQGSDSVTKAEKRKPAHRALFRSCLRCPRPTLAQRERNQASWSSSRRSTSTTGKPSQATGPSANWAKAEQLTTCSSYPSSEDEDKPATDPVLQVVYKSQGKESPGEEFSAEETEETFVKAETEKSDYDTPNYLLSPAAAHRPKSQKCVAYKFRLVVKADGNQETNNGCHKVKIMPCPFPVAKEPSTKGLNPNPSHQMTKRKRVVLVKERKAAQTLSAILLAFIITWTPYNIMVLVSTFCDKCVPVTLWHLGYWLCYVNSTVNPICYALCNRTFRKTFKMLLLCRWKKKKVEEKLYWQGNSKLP
CHRM5 PAM = CHRM5 positive allosteric modulation; P08912; CHO-K1 hM5, Fluo-8 calcium, ACh EC20 PAM; 0% = ACh EC20, 100% = ACh EC100; activation, % at 3 µM; 360,000 tested, 0.3% active; AID 624038;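 active = activation above the run cutoff, the mean activation of all test compounds plus 3 SD, cut at about 18% in these data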
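Test system: CHO-K1 hM5 cells / Doses: single-point, 3 µM nominal / Times: Post-acetylcholine fluorescence recording 140 s / Technique: Fluo-8 calcium fluorescence / Measure: Max/basal fluorescence ratio as % of EC20–EC100 ACh window / Benchmarks: low control EC20 acetylcholine (0%), high control EC100 acetylcholine (100%) / Replicates: one well per compound, no replicates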
M5 antag = blocks acetylcholine activation of human M5 receptor | P08912 | CHO-hM5 cells, Fluo-8 calcium fluorescence, ACh EC80 | inhibition, % at 3 µM | 360,000 tested, 0.59% active | AID 624040;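 active = inhibition above a per-plate cutoff, the mean of that plate's test compounds plus 3 SD, cut at about 27% in these data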
M4 PAM = potentiates acetylcholine response at human M4 receptor; CHO-K1 hM4/Gqi5, Fluo-8 calcium fluorescence, ACh EC20; 0% = ACh EC20, 100% = maximal ACh; P08173; 360,000 tested, 0.4% active; activation, % at 3 µM; AID 624126;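 active = activation above its plate's cutoff, the mean activation of sample wells plus 3 SD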
CHRM4 antagonist = blocks acetylcholine activation of human M4 receptor; CHO-hM4 cells, ACh EC80, Fluo-8 calcium fluorescence; P08173; 360,000 tested, 0.73% active; inhibition, % at 3 µM;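 active = inhibition above its plate's cutoff, the mean inhibition of sample wells plus 3 SD, cut at about 27% in these data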
M4 ag = CHRM4 agonism in calcium assay | CHO-K1 hM4/Gqi5, Fluo-8 calcium fluorescence; vehicle 0%, full acetylcholine response 100% | activation, % at 3 µM | 360,000 tested, 0.14% active | P08173 | AID 624127;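 active = activation above the run mean over all test wells plus 3 SD, cut at about 32% in these data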;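 note: peak over basal fluorescence ratio per well then scaled between controls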
Of the large screens only hits and unclear results are named; the others gave an inactive call; ! = a repeat was not active.

Cc1ccc(NC(=O)COC(=O)CCC(=O)c2cccs2)cc1S(=O)(=O)N1CCOCC1	CHRM4 antagonist 31.5
C=CCNC(=S)Nc1ccccc1-c1nnc2n1CCCCC2	M5 antag 30.4
CC1(C(=O)Nc2ccc3c(c2)OCO3)CCN1Cc1csc2ccccc12 (stereo not given)	none
COc1ccc2c(c1OC)C(=O)N1C2SC[C@H]1C(=O)NC1CCCCC1 (stereo not given in full)	CHRM5 agonist 38
COc1ccc(-c2csc(C(C)(O)c3ccccc3)n2)cc1OC (stereo not given)	none
CC(=O)Nc1ccc(/C(C)=N/Nc2nc(Nc3cccc4ccccc34)nc(N3CCOCC3)n2)cc1	CHRM5 agonist 32.1
CCC(=O)Nc1cccc2c1C(=O)N(C)C2=O	none
CC1CCN(Cc2ccc(NC(=O)C3CCN(c4nnc(-n5cccc5)s4)CC3)cc2)CC1	CHRM4 antagonist 33
CC(=O)Nc1c(I)c(NC(C)=O)c(I)c(C(=O)O)c1I	CHRM5 agonist 63!
COc1cccc(-c2c(C(=O)N/N=C/c3cccs3)nnn2-c2nonc2N)c1	CHRM5 agonist 30.6
Cc1ccc(C)c(N2CCN(C(=O)C(Cc3ccccc3)n3cccc3)CC2)c1 (stereo not given)	CHRM5 agonist 41.7
C=C(C)COc1ccc(-c2[nH]ncc2Oc2ccc(OC)cc2)c(O)c1	CHRM4 antagonist 41.2
CC(C)N1CN(c2ccccc2)C(=S)N(c2ccccc2)C1	M4 PAM 18.0
CN(C)CCC(Oc1ccccc1OCc1ccccc1)c1ccccc1 (stereo not given)	M5 antag 27.8
CCn1nc(C)c([N+](=O)[O-])c1C(=O)NNC(=O)c1ccc(Cl)cc1	CHRM5 PAM 19.5
Cc1ccc(F)c(S(=O)(=O)NC(=O)C2(C)CCN2C(=O)Cc2cc(F)ccc2F)c1 (stereo not given)	none
CN(C)c1ccc(/C=C/c2cccc[n+]2[O-])cc1	none
COC(=O)C1=CN(c2ccc(N3CCOCC3)cc2)C(N)=C(C#N)C1c1cccc(F)c1 (stereo not given)	none
Cc1onc(-c2ccccc2)c1CNC(=O)Nc1ccc(C(F)(F)F)cc1	M5 antag 37.5
Cc1ccc(NC(=O)c2ccccc2NS(=O)(=O)c2ccc(Cl)s2)cc1S(=O)(=O)N1CCOCC1	M5 antag 31.8
CC(C)(C)n1nnnc1C(c1cccs1)N1CCN(C/C=C/c2ccccc2)CC1 (stereo not given)	M5 antag 27.6
O=S(=O)(c1ccccc1F)N1CCN(CCc2ccccc2)CC1	CHRM4 antagonist 101.0
CCOC(=O)N1CCC(N(CCN(C)C)C(=S)Nc2ccccc2OCC)CC1	CHRM5 PAM 37.6
O=C(/C=C/c1c(F)cccc1Cl)NCCCN1CCOCC1	M4 PAM 16
COc1ccc(S(=O)(=O)N2CCCCC2)cc1NC(=O)CN(Cc1ccco1)Cc1ccco1	M5 antag 43.5, CHRM4 antagonist 26.6
Cc1ccc2c(c1)NC(=O)C(CC(=O)Nc1ccc(CN3CCC(C)CC3)cc1)O2 (stereo not given)	M5 antag 71.1, CHRM4 antagonist 98.7
COC(=O)C[C@H]1CC[C@H](NC(=O)Nc2ccccc2F)[C@@H](CO)O1	none
CCOc1ccc(S(=O)(=O)Nc2cccc(C(=O)NCC(c3ccccc3)N(C)C)c2)cc1 (stereo not given)	none
O=C(COC(=O)Cc1c[nH]c2ccccc12)Nc1cccc(Br)c1	none
CCSc1nnc(NC(=O)CSc2nc3c(c(=O)n2CCOC)SC(C)C3)s1 (stereo not given)	CHRM4 antagonist 32
Cn1c(SCCN2CCCC2)nnc1C1CCN(S(=O)(=O)c2cccc(F)c2)CC1	CHRM4 antagonist 32
CCN(CC)C(=O)C1c2ccccc2Oc2ccccc21	CHRM5 agonist 53, M4 ag 33
CCCCCCCCN1C(=O)[C@H](CC(=O)N2CCN(C(=O)OCC)CC2)C[C@@]2(C(=O)OC)CCCCC=C12	none
CCCC1C(=O)Nc2ccccc2N1C(=O)c1cccc(C)c1 (stereo not given)	M5 antag 29.1, CHRM4 antagonist 45.0
CN1C[C@@H]2C(c3ccccc3)C3(c4ccccc4)CC2(C3)[C@H]1c1ccccc1 (stereo not given in full)	CHRM4 antagonist 45
COc1cccc(C(C(=O)NC2CCCC2)N(Cc2ccc(C)cc2)C(=O)c2ccco2)c1OC (stereo not given)	CHRM5 PAM 28.1
Nc1ccc(-c2nc3ccc(N)cc3[nH]2)cc1	none
CC(=O)Nc1ccc(S(=O)(=O)N(C)CC(=O)OCC(=O)Nc2cccnc2Cl)cc1	M4 PAM 43.1, CHRM4 antagonist 26.9
CCOC(=O)C1(CCOc2ccccc2)CCN(Cc2ccc(OCCO)cc2)CC1	none
COc1ccc(CC(=O)OCN2C(=O)c3ccccc3C2=O)cc1	none
CCN(CC)CCCN(C(=O)c1cccc(C)c1)c1nc(-c2ccc(OC)cc2)cs1	M4 PAM 65.0, CHRM4 antagonist 35.3
Cc1ccccc1C(=O)NNC(=O)CCC(=O)Nc1cccc(Cl)c1C	CHRM5 PAM 19.3
O=C(COC(=O)COc1ccccc1)Nc1ccc(Br)cc1F	M4 PAM 14
CC(C)(C)c1cc(-c2nc(N)nc(N)n2)c(O)c(C(C)(C)C)c1	CHRM5 PAM 24.2
O=C(Nc1cc(S(=O)(=O)N2CCOCC2)ccc1N1CCCC1)c1cccnc1Cl	CHRM4 antagonist 27.7
O=C(NCc1ccncc1)c1cccc(Cn2cc(Br)cn2)c1	CHRM4 antagonist 81.5
CSCCC(C(=O)Nc1c(C)cccc1C)n1c(-c2cnc(C)cn2)nc2ccccc21 (stereo not given)	none
C[C@@H]1CCCCO[C@H](CN(C)C(=O)Cc2ccccc2)[C@@H](C)CN([C@H](C)CO)C(=O)c2cc(NC(=O)Nc3ccccc3)ccc2O1	none
C[C@H]1CN([C@@H](C)CO)C(=O)CCCn2cc(nn2)CO[C@@H]1CN(C)C(=O)Nc1cccc(F)c1	none
COc1cc2c(cc1NC(=O)CN1CCN(S(=O)(=O)c3ccc(C)cc3)CC1)oc1ccccc12	M4 PAM 22
COc1ccc(CN(C)C(C)C(=O)Nc2ccc(S(=O)(=O)N3CCCCC3)cc2)c(OC)c1 (stereo not given)	CHRM4 antagonist 26
CCCCNC(=O)C1c2ccccc2OCC(=O)N1Cc1ccc2c(c1)OCO2 (stereo not given)	none
COc1cc(C2NC(=O)NC(O)(C(F)(F)F)C2C(=O)c2cccs2)ccc1O (stereo not given)	none
Cc1cccc(NC(=O)c2cc(S(=O)(=O)N3CCCCC3)c[nH]2)c1	none
CCCCn1c(N)c(N(CC(C)C)C(=O)c2cccc(S(=O)(=O)N3CCCCCC3)c2)c(=O)[nH]c1=O	none
COC(=O)[C@]12CCCCC=C1N(CCc1ccc(OC)c(OC)c1)C(=O)[C@H](CC(=O)NCc1cccc(C(F)(F)F)c1)C2	none
CCOC(=O)N1CCC(N(CCN(C)C)C(=S)Nc2ccccc2OC)CC1	none
Cc1sc2ncnc(N3CCN(CCOc4ccc(Cl)cc4)CC3)c2c1C	M5 antag 32.2
